Results on one compound are retold here after ChEMBL document CHEMBL2169868, “Flavone-based novel antidiabetic and antidyslipidemic agents” (J Med Chem, 2012).

The structures appear in SMILES notation.

Data set [1] relates to Rattus norvegicus. The data set is described as follows: AUC in Sprague-Dawley rat at 2.5 mg/kg, iv by LC-MS/MS method. The conditions noted are these: in vivo.
Data set [2] relates to Mus musculus. The data set is described as follows: Antihyperglycemic activity in diabetic C57BL/KsJ db/db mouse model assessed as reduction in hyperglycemia at 25 mg/kg, po qd for 10 days. Type of data set: functional. On the set-up: scale not given: the % may be the effect or the level left. The essentials:
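db/db mice (C57BL/KsJ, 12−18 weeks, 40−50 g, glucose 200−350 mg/dL), housed at 23 ± 2.0 °C on a 12 h light cycle. Oral dosing daily for 10 days. Blood glucose checked each morning through day 9. Body weight recorded daily from day 1 to day 10. Mean % change versus vehicle, 5 mice per group; Student t test.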

The nature of data set [3]: Elimination half life in Sprague-Dawley rat at 2.5 mg/kg, iv by LC-MS/MS method. Type of data set: ADME, organism-based. On the set-up: dose 2.5 mg/kg, route intravenous. Particulars: in vivo, read-out: beta t1/2 (converted). The essentials: (§1)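 Male Sprague−Dawley rats given a single 2.5 mg/kg iv dose; one formulation was DMF/PG/water (2:4:4), 0.2 μ filtered. Blood drawn from 0.08 to 48 h. Plasma assayed by LC-MS/MS with linear range 0.78−400 ng/mL.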

Data set [4] in a line: Volume of distribution in Sprague-Dawley rat at 2.5 mg/kg, iv by LC-MS/MS method. Further details: dose 2.5 mg/kg, route intravenous. Type of data set: ADME, organism-based. Particulars: in vivo. In outline: as §1
In data set [5] the test system is Syrian golden hamster. The data set is described as follows: Antidyslipidemic activity in high fructose and high-fat diet fed dyslipidemic Syrian golden hamster model assessed as reduction in cholesterol level at 10 mg/kg/day, po for 7 day, po. Type of data set: functional, Mesocricetus auratus. On the set-up: scale not given: the % may be the effect or the level left. The essentials: (§2)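 Syrian golden hamsters fed high-fructose high-fat diet; oral dosing in 1% gum acacia at 10, 30, 100 mg/kg (or 25 mg/kg) for 7 days, sham control given vehicle; plasma TG, cholesterol, LDL-C, HDL-C, glycerol and NEFA (kits), lipoprotein lipase activity and body weight; % change versus HFD control, six hamsters per group.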

Data set [6] relates to Syrian golden hamster. The experiment in a line: Antidyslipidemic activity in high fructose and high-fat diet fed dyslipidemic Syrian golden hamster model assessed as reduction in cholesterol level at 10 to 100 mg/kg/day for 7 days. Format: functional, organism-based. Particulars: Mesocricetus auratus. The essentials: as §2
The subject of data set [7] is Syrian golden hamster. The data set is described as follows: Reduction in body weight in high fructose and high-fat diet fed dyslipidemic Syrian golden hamster model at 10 mg/kg/day, po for 7 days. Format: functional, Mesocricetus auratus. On the set-up: scale not given: the % may be the effect or the level left. The essentials: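 HFD-fed Syrian golden hamsters, six per group, fed a high-fructose diet. Oral dosing in 1% gum acacia for 7 days. Sham group received vehicle. Plasma TG was measured and body weight tracked. Results given as % change versus HFD control.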

Data set [8] relates to Syrian golden hamster. The experiment in a line: Antidyslipidemic activity in high fructose and high-fat diet fed dyslipidemic Syrian golden hamster model assessed as reduction in NEFA level at 10 mg/kg/day, po for 7 day, po. Type of data set: functional, Mesocricetus auratus. On the set-up: scale not given: the % may be the effect or the level left. In outline: as §2
The subject of data set [9] is Syrian golden hamster. The data set is described as follows: Antidyslipidemic activity in high fructose and high-fat diet fed dyslipidemic Syrian golden hamster model assessed as reduction in LDL-cholesterol level at 10 mg/kg/day, po for 7 day, po. Format: functional, Mesocricetus auratus. Further details: scale not given: the % may be the effect or the level left. In outline:
as §2

Data set [10] concerns Mus musculus. The data set is described as follows: Antidyslipidemic activity in diabetic C57BL/KsJ db/db mouse model assessed as reduction in plasma cholesterol level at 25 mg/kg, po qd for 10 days. Further details: scale not given: the % may be the effect or the level left. Format: functional. The essentials: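 db/db mice (blood glucose 200−350, TG 170−250, cholesterol 170−250, HDL-C 32−40 mg/dL) dosed orally at 25 mg/kg daily for 10 days; retro-orbital blood taken on day 11 for plasma TG, cholesterol and HDL-C (and HDL-C/CHOL ratio); mean % change versus vehicle control, 5 mice per group; Student t test.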

Data set [11] deals with Mus musculus. The experiment in a line: Antidiabetic activity in diabetic C57BL/KsJ db/db mouse model assessed as reduction in postprandial glucose level in hyperglycemia at 10 mg/kg, po measured 2 hrs post dose. Format: functional. On the set-up: scale not given: the % may be the effect or the level left. In outline: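 db/db mice (C57BL/KsJ, 12−18 weeks, 40−50 g; selected by glucose 200−350 mg/dL) dosed orally daily for 10 consecutive days at 1, 3, 10, 25 or 50 mg/kg; postprandial blood glucose profile recorded on day 6 with food access interrupted; mean % change versus vehicle in 5 animals per group; Student t test.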

As for `CC(C)(C)NC[C@H](O)COc1ccc2c(=O)cc(-c3cc(OCc4ccccc4)cc(OCc4ccccc4)c3)oc2c1`, the AUC in data set [1] amounted to 666 ng·h/mL. Further, the Activity in data set [2] is 55.4%; in data set [5], 13.8%; in data set [6], “Dose-dependent effect”; in data set [7], 7.38%; in data set [8], 13.1%; in data set [9], 21.1%. Further, the Activity was 30.7% in data set [10] and 28.8% in [11]. Besides, the half-life in data set [3] is 10.1 h. The Vd in data set [4] was 50.3 L/kg.
